# Screening results: PubChem, The Scripps Research Institute Molecular Screening Center
# Only some compounds are listed: those with a hit (about 2.3% of all), similar ones and a draw of the others.
# GSTO1 counter – blocks human GSTO1 in RBBP9 counter-screen | P78417 | recombinant GSTO1, activity-based probe fluorescence polarization | inhibition, % at 5.96 µM | actives 1.1% (n = 300,000) | AID 1974;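 active means inhibition above the campaign mean inhibition plus 3 SD, cut at about 35% in these data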;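 further: 0% = GSTO1-1 with DMSO and 100% = wells lacking GSTO1-1 enzyme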
# PAD4 inh – PAD4 (human) enzyme inhibition. Q9UM07. recombinant PAD4, RCA probe fluorescence polarization. inhibition, % at 6.36 µM. actives 0.41% (n = 330,000);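 active means percent inhibition above a cutoff equal to the mean of all tested compounds plus 3 SD, cut at about 15% in these data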;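 further: 0% = PAD4 with RCA probe and DMSO and 100% = probe without PAD4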
# RBBP9 inhibitor – inhibitors of human serine hydrolase RBBP9; inhibition, % at 7.94 µM; actives 0.2% (n = 220,000); recombinant RBBP9, FP-Rh probe fluorescence polarization;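 active means inhibition above the campaign mean of all tested compounds plus 3 SD, cut at about 14% in these data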;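 further: plate controls were DMSO wells with RBBP9 for no effect and wells lacking RBBP9 protein for full effect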
# Target sequence (O75884 whole entry, looked up): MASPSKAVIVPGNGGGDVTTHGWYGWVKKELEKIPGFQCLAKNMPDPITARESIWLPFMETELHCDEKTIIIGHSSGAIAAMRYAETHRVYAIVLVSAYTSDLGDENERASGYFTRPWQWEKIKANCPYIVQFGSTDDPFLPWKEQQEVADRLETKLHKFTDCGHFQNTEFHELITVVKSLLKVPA
#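 Test system: recombinant human RBBP9; Timing: 30 min then 45 min, 25 °C; Detection: fluorescence polarization; Control set: RBBP9 with DMSO as uninhibited control, no-protein wells as full inhibition; Compound dosing: one concentration, 7.94 µM nominal, 0.794% DMSO; Probe or stimulus: FP-Rh activity-based probe, 375 nM before mixing.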
# PME-1 primary – PME-1 (human) inhibition. Q9Y570. recombinant PME-1, FP-Rh probe fluorescence polarization. inhibition, % at 5.9 µM. actives 0.53% (n = 320,000). AID 2130;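 active means inhibition above the campaign mean of all compounds plus 3 SD, cut at about 26% in these data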;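 further: competitive labeling of PME-1 active site by serine hydrolase directed probe; 0% = PME-1 with DMSO and 100% = wells lacking PME-1 enzyme; inhibitors block probe labeling so polarization falls and inhibition rises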
# Target sequence (Q9Y570 whole entry, looked up): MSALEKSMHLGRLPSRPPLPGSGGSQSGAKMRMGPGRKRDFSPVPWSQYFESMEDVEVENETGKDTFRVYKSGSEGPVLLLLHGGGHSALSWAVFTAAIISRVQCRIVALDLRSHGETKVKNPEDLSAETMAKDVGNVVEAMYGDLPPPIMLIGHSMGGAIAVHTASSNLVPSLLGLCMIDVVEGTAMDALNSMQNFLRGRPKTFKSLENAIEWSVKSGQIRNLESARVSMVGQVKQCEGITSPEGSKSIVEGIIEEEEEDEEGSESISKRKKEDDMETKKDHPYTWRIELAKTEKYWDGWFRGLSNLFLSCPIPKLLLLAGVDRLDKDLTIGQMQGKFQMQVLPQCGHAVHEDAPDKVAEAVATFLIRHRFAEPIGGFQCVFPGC
# PRMT1 inh – inhibitors of human PRMT1 | recombinant PRMT1, activity-based probe fluorescence polarization | inhibition, % at 2.79 µM | actives 1.3% (n = 370,000) | AID 652257;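 active means inhibition above about 21% made by adding two undisclosed values, limit read from the data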
# Fam108B inh – Fam108B inhibition, counter-screen for RBBP9 inhibitors. recombinant Fam108B, FP-Rh probe fluorescence polarization. inhibition, % at 9.51 µM. actives 0.33% (n = 300,000). AID 1947;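 active means inhibition above the screen mean inhibition plus 3 SD, computed separately per campaign, cut at about 18% in these data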;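 further: inhibitors lower polarization as less probe binds the enzyme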
# PRMT1 inh conf – confirmation of human PRMT1 inhibitors | shares compounds with PRMT1 inh | inhibition, % at 2.79 µM | recombinant His-PRMT1, activity-based probe fluorescence polarization | actives 42% (n = 3,300);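 active means mean inhibition across replicates above the hit cutoff derived for the earlier primary screen, cut at about 22% in these data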
# * marks the source's active call; other numbers are inactive results; / = no result given.
SMILES,GSTO1 counter,PAD4 inh,RBBP9 inhibitor,PME-1 primary,PRMT1 inh,Fam108B inh,PRMT1 inh conf
O=C1C(NS(=O)(=O)c2cccs2)=C(N2CCOCC2)C(=O)c2ccccc21,7.4,-10.4,-11.3,4.5,0.4,2.4,/
C=CCNc1nnc(SC2CC(=O)N(c3ccc(OCCC)cc3)C2=O)s1 (stereo not drawn),7.7,4.5,2.4,0.9,67.2*,0.4,66.2*
O=C(O)CN1C(=O)/C(=C\c2cccc(OCc3ccc(Cl)cc3)c2)SC1=S,9.0,0.8,/,6.8,6.7,-1.3,/
CCn1c(C)c(C(C)=O)c(N2CCN(c3ccccc3)CC2)nc1=S,-11.4,-0.9,13.6,0.7,36.9*,-5.1,1.6
CC1(C)CC(=O)C2=C(C1)Nc1ccccc1NC2,5.5,-7.8,-7.0,-0.5,25.0*,6.7,-0.4
Nc1nc(Sc2ccc([N+](=O)[O-])c3nonc23)c2[nH]cnc2n1,/,/,/,/,89.4*,/,84.0*
CCCCNc1ccc2c3c(cccc13)C(=O)N(CCCC)C2=O,/,/,-0.2,/,155.0*,/,133.3*
CCc1nc2ccc(C(=O)Nc3cccc(OCC(=O)N(C)C)c3)cn2c1N(CC)CCN(C)C,/,/,/,/,-2.1,/,/
Cc1ccc(NC(=O)CSc2sc3c(O)cc(=O)[nH]c3c2C#N)c(F)c1,28.9,-0.1,/,-12.5,12.4,2.0,/
CC1CN(C(=O)CN2C(=O)NC3(CCCCCC3)C2=O)CC(C)O1 (stereo not drawn),10.9,0.7,-8.1,2.0,4.3,-0.4,/
CCOC(=O)CNC(c1ccccc1)c1cc(Br)ccc1NC(=O)CCN1CCOCC1 (stereo not drawn),2.0,-4.0,1.9,-1.8,36.6*,-1.2,-0.3
CC(=O)Nc1ccc(SCC(=O)N(CCC#N)c2ccc(C)cc2)cc1,15.9,2.6,-3.1,-5.8,39.1*,-7.2,15.9
CCOC(=O)c1c(N2C(=O)C3C4C=CC(O4)C3C2=O)sc2c1CCCC2 (stereo not drawn),0.8,1.5,-2.7,4.9,82.5*,0.3,56.5*
COc1ccccc1N1CCN(C(=O)c2ccc3nc(-c4ccco4)c(-c4ccco4)nc3c2)CC1,0.5,-2.8,-0.8,2.9,8.3,2.9,/
COCC(C)n1c(C)cc(C(=O)CSc2ccc(NC(C)=O)cc2)c1C (stereo not drawn),0.8,7.1,5.6,-1.1,38.8*,6.8,19.9
Cc1cnc(CNC(=O)c2ccc3oc(Cc4ccc(Cl)cc4)nc3c2)cn1,2.7,-2.0,/,2.1,2.6,-2.2,/
O=C(/C=C/c1ccc(O)c(O)c1)OCCc1ccccc1,16.9,-1.9,/,14.3,-1.6,1.1,/
Cc1ccc2c(c1)-c1ccccc1S(=O)(=O)N2,3.3,-0.4,3.5,-1.3,-0.5,1.1,/
COc1ccc(-c2csc3nc(-c4ccc(C)cc4)oc(=O)c23)cc1OC,-3.0,-2.8,-0.3,10.1,-2.1,-0.8,/
COc1cc(/C=C2/C(=O)NN(c3ccc(Cl)c(Cl)c3)C2=O)cc([N+](=O)[O-])c1O,17.1,-5.3,/,17.3,26.0*,12.4,15.7
CC1=CC(C)(C)N2C(=O)C3(SCC(=O)N3c3ccc(F)cc3)c3cc(C)cc1c32 (stereo not drawn),-4.6,-0.2,2.5,7.3,4.1,1.4,/
CCNS(=O)(=O)c1ccc(NC(=O)Cn2nc(C(F)(F)F)cc2C)cc1,9.6,-2.8,-5.8,-0.2,-2.0,0.5,/
COc1ccc(N2C(=O)CC(Sc3nc4ccccc4s3)C2=O)cc1OC (stereo not drawn),7.1,4.1,3.1,9.1,26.2*,3.3,22.9*
CC(=O)N(c1cccc(C)c1)C1SC(=O)N(c2ccccc2)C1=O (stereo not drawn),22.0,3.1,-3.9,-6.1,32.1*,-7.0,22.6*
CC1CC(C)CN(C(=O)c2cc(-c3ccncc3)nc3ccccc23)C1 (stereo not drawn),4.3,0.9,/,-0.2,1.1,-3.2,/
SMILES,GSTO1 counter,PAD4 inh,RBBP9 inhibitor,PME-1 primary,PRMT1 inh,Fam108B inh,PRMT1 inh conf
Cc1ccc(-n2ccnc(SCC(=O)NCCc3ccccc3)c2=O)cc1F,-3.2,3.5,/,1.0,59.4*,2.1,41.6*
Nc1c(C(=O)Nc2ccccc2F)sc2nc(-c3cccnc3)ccc12,-1.8,5.2,-6.4,11.1,13.8,-8.4,/
O=C(O)Cn1cc(/C=N/Nc2ccc([N+](=O)[O-])cn2)c2ccccc21,/,/,/,/,28.3*,/,6.3
CN1C(=O)N(C)C2C1NC(=O)N2C (stereo not drawn),8.9,0.3,-3.0,-3.5,-1.1,1.4,/
Cc1ccc(NC(=O)c2ccc(CSc3nnc(-c4ccncc4)n3C)cc2)c(C)c1,-1.1,-2.0,-10.3,-4.2,-5.3,-1.6,/
COc1ccc(S(=O)(=O)c2c(N)n(Cc3ccco3)c3nc4ccccc4nc23)cc1,24.8,3.1,-4.5,-10.5,27.5*,3.8,17.8
O=C(/C=C/c1ccco1)Nc1ccccc1C(=O)Nc1cccc(C(=O)O)c1,-12.0,-1.9,-8.6,-12.5,25.2*,-0.7,-1.6
c1ccc(N2CCN(Cc3ccnc4ccccc34)CC2)cc1,-3.0,-3.1,-12.0,8.6,0.9,1.5,/
Nc1c(C(=O)Nc2ccccc2F)sc2nc(-c3ccco3)ccc12,-4.0,-10.9,6.4,36.5*,46.5*,3.4,41.6*
COCCn1c(C)cc(C(=O)CSc2nc3ccccc3c(=O)[nH]2)c1C,-3.5,3.5,-2.1,4.5,2.8,0.4,/
Cc1ccc(NC(=O)CSc2nc(N)cc(=O)[nH]2)cc1S(=O)(=O)N1CCCCC1,/,9.6,/,/,43.9*,/,-0.4
NC(=O)c1sc2nc(-c3ccco3)ccc2c1N,2.2,-7.7,8.3,9.2,50.8*,0.9,17.1
Nc1ccc(S(=O)(=O)NC2=NCCCCC2)cc1,3.6,-0.4,1.7,-10.0,3.9,-1.1,/
Cc1[nH]n(-c2ccccc2)c(=S)c1C=NCCCN=Cc1c(C)[nH]n(-c2ccccc2)c1=S,-3.4,4.2,-7.3,3.5,80.8*,3.4,44.4*
CCN(C(=O)C(C)N1C(=O)/C(=C/c2ccco2)SC1=S)C1CCS(=O)(=O)C1 (stereo not drawn),30.9,-0.5,/,-16.8,26.1*,1.5,5.8
CCc1ccc(NC(=O)CSc2nc(C)cs2)cc1,/,/,/,/,-0.7,/,/
Cc1ccc(C(=O)NN2C(=O)/C(=C/c3cn(C)c4ccccc34)SC2=S)cc1,-0.9,-1.1,-1.8,4.5,7.3,-10.5,/
O=C(NC(=S)NC(=O)c1ccccc1F)c1ccccc1F,-2.8,4.7,-2.3,-5.0,28.1*,-0.2,1.8
O=C(Nc1sc2c(c1-c1nc3ccccc3s1)CCNC2)C(F)(F)F,/,/,/,/,40.7*,/,10.5
